Laboratory results: ChEMBL document CHEMBL1275449, “Potent in vitro antifungal activities of naturally occurring acetylenic acids” (Antimicrob Agents Chemother, 2008)
Calls of active or inactive are those of the source. No cut-off for these calls is given here.

Columns and labels:
Candida albicans [1] = assay: Antifungal activity against Candida albicans ATCC 60193 at 178.6 uM after 48 hrs by CLSI method; type: functional, organism-based
Outline: (§1)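 Candida inocula came from 24–72-h SD agar colonies suspended in saline. They were diluted by OD630 standard curve into RPMI 1640 (0.2% dextrose, 0.03% glutamine, 0.165 M MOPS, pH 7.0) to 1.5 × 10³ CFU/ml. Compounds were run as 11 twofold dilutions in 20% DMSO-saline, in duplicate, at 35°C for 48 h, with OD530 read before and after. Percent growth at the top concentration, IC50, MIC, and MFC (SD agar plating) were derived.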

Nakaseomyces glabratus = assay: Antifungal activity against Candida glabrata ATCC 90030 at 178.6 uM after 48 hrs by CLSI method; type: functional, organism-based; outline: as §1
Aspergillus niger = assay: Antifungal activity against Aspergillus niger ATCC 16404 at 178.6 uM after 48 hrs by CLSI method; type: functional, organism-based
[2] = system: Trichophyton mentagrophytes; assay: Antifungal activity against Trichophyton mentagrophytes ATCC MYA-4439 at 178.6 uM after 5 days by CLSI method; type: functional, organism-based
Candida albicans [3] = assay: Antifungal activity against Candida albicans ATCC 32354 at 178.6 uM after 48 hrs by CLSI method; type: functional, organism-based; outline: as §1
Candida tropicalis = assay: Antifungal activity against Candida tropicalis ATCC 750 at 178.6 uM after 48 hrs by CLSI method; type: functional, organism-based
Outline: (§2)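 Yeast suspensions made from 3-5 colonies off 24-72 h SD agar plates in saline. They were diluted by OD630 standard curve in RPMI 1640 (0.2% dextrose, 0.03% glutamine, 0.165 M MOPS, pH 7.0) to 1.5 × 10³ CFU/ml. Twofold dilutions (11 concentrations, 20% DMSO-saline) run in duplicate. OD530 read before and after 35°C, 48 h. Line values are top test concentrations; no-growth endpoints give MIC/MFC.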

Cryptococcus neoformans [4] = assay: Antifungal activity against Cryptococcus neoformans ATCC 66031 at 178.6 uM after 72 hrs by CLSI method; type: functional, organism-based
Outline: (§3)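 SD broth replaced RPMI because growth in RPMI was poor; other CLSI conditions were kept. Inoculum was 1.5 × 10³ CFU/ml from colonies on SD agar, checked by plating. Twofold serial dilutions (11 concentrations) in 20% DMSO-saline were tested in duplicate. OD530 was read before and after incubation at 35°C for 72 h. Percent growth gave IC50; the MIC is the lowest concentration with no detectable growth.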

Vero = assay: Cytotoxicity against African green monkey Vero cells up to 32 uM by neutral red method; type: cell-based; conditions: chlorocebus sabaeus
Outline: (§4)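 Neutral red uptake cytotoxicity, top concentration 32 μM.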

LLC-PK1 = assay: Cytotoxicity against pig LLC-PK1 cells up to 32 uM by neutral red method; type: cell-based, Sus scrofa; outline: as §4
Pichia kudriavzevii = assay: Antifungal activity against Candida krusei ATCC 6258 after 48 hrs by CLSI method; type: functional, organism-based; conditions: ATCC 6258, 48 h; outline: as §1
SK-OV-3 = assay: Cytotoxicity against human SKOV3 cells up to 32 uM by neutral red method; type: cell-based; outline: as §4
Aspergillus fumigatus [5] = assay: Antifungal activity against Aspergillus fumigatus ATCC 90906 at 178.6 uM after 48 hrs by CLSI method; type: functional, organism-based
Candida parapsilosis = assay: Antifungal activity against Candida parapsilosis ATCC 22019 at 178.6 uM after 48 hrs by CLSI method; type: functional, organism-based; outline: as §2
[6] = system: Trichophyton mentagrophytes; assay: Antifungal activity against Trichophyton mentagrophytes ATCC 9533 at 178.6 uM after 5 days by CLSI method; type: functional, organism-based
Candida albicans [7] = assay: Antifungal activity against Candida albicans ATCC 200955 at 178.6 uM after 48 hrs by CLSI method; type: functional, organism-based; outline: as §1
Aspergillus flavus = assay: Antifungal activity against Aspergillus flavus ATCC 204304 at 178.6 uM after 48 hrs by CLSI method; type: functional, organism-based
Candida albicans [8] = assay: Antifungal activity against Fluconazole resistant Candida albicans isolate 17 at 178.6 uM after 48 hrs by CLSI method; type: functional, organism-based
Outline: (§5)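 Candida in CLSI broth microdilution. Saline colony suspension set to 1.5 × 10³ CFU/ml (final) in MOPS-buffered RPMI 1640, pH 7.0. Test agent given as twofold serial dilutions in 20% DMSO-saline, duplicate wells. 35°C for 48 h. Growth read as OD530 before and after incubation. Percent inhibition scored at the highest test concentration.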

SK-MEL = assay: Cytotoxicity against human SK-MEL cells up to 32 uM by neutral red method; type: cell-based; outline: as §4
Trichophyton rubrum [9] = assay: Antifungal activity against Trichophyton rubrum ATCC 10218 by CLSI method; type: functional, organism-based
Outline: (§6)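 Growth scraped from 1- to 6-week-old potato dextrose slants and filtered through Miracloth. Diluted in 5% Alamar blue-RPMI 1640 (MOPS pH 7.0) to 2.7 × 10⁴ CFU/ml. Eleven twofold dilutions in duplicate. Fluorescence at 544 nm excitation/590 nm emission read before and after 35°C, 5 days. IC50 fitted from percent growth. MIC taken as no detectable growth; MFC from clear or blue wells plated on PD agar.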

Candida albicans [10] = assay: Antifungal activity against Fluconazole resistant Candida albicans isolate 1 at 178.6 uM after 48 hrs by CLSI method; type: functional, organism-based; outline: as §5
Trichophyton rubrum [11] = assay: Antifungal activity against Trichophyton rubrum ATCC MYA-4438 at 178.6 uM after 5 days by CLSI method; type: functional, organism-based
Candida albicans [12] = assay: Antifungal activity against Candida albicans ATCC 14053 at 178.6 uM after 48 hrs by CLSI method; type: functional, organism-based
Trichophyton rubrum [13] = assay: Antifungal activity against Trichophyton rubrum ATCC MYA-4438 by CLSI method; type: functional, organism-based; outline: as §6
Trichophyton rubrum [14] = assay: Antifungal activity against Trichophyton rubrum ATCC 10218 at 178.6 uM after 5 days by CLSI method; type: functional, organism-based
KB = assay: Cytotoxicity against human KB cells up to 32 uM by neutral red method; type: cell-based; outline: as §4
Cryptococcus neoformans [15] = assay: Antifungal activity against Cryptococcus neoformans ATCC 90113 at 178.6 uM after 72 hrs by CLSI method; type: functional, organism-based; outline: as §3
[16] = system: Trichophyton mentagrophytes; assay: Antifungal activity against Trichophyton mentagrophytes ATCC MYA-4439 by CLSI method; type: functional, organism-based; outline: as §6
Cryptococcus neoformans [17] = assay: Antifungal activity against Cryptococcus neoformans ATCC 66031 after 72 hrs by CLSI method; type: functional, organism-based; conditions: ATCC 66031, 72 h; outline: as §3
Aspergillus fumigatus [18] = assay: Antifungal activity against Aspergillus fumigatus ATCC 204305 at 178.6 uM after 48 hrs by CLSI method; type: functional, organism-based
BT-549 = assay: Cytotoxicity against human BT549 cells up to 32 uM by neutral red method; type: cell-based; outline: as §4
Candida albicans [19] = assay: Antifungal activity against Candida albicans ATCC 90028 at 178.6 uM after 48 hrs by CLSI method; type: functional, organism-based; outline: as §1

For CCCCCCCCC#CCCCCCCCC(=O)O, the Activity (Candida albicans [1]) was “inactive”, the Activity (Nakaseomyces glabratus) was “inactive” and the Activity (Aspergillus niger) was “inactive”. For the same compound, the Activity [2] was “inactive”, the Activity (Candida albicans [3]) was “inactive” and the Activity (Candida tropicalis) was “inactive”. The Activity (Cryptococcus neoformans [4]) was “inactive”, the Activity (Vero) was “Non-toxic” and the Activity (LLC-PK1) was “Non-toxic”. The IC50 (Pichia kudriavzevii) was greater than 179 µM, the Activity (SK-OV-3) was “Non-toxic” and the Activity (Aspergillus fumigatus [5]) was “inactive”. For the same compound, the Activity (Candida parapsilosis) was “inactive”, the Activity [6] was “inactive” and the Activity (Candida albicans [7]) was “inactive”. For the same compound, the Activity (Aspergillus flavus) was “inactive”, the Activity (Candida albicans [8]) was “inactive” and the Activity (SK-MEL) was “Non-toxic”. The IC50 (Trichophyton rubrum [9]) was greater than 179 µM, the Activity (Candida albicans [10]) was “inactive” and the Activity (Trichophyton rubrum [11]) was “inactive”. The Activity (Candida albicans [12]) was “inactive”, the IC50 (Trichophyton rubrum [13]) was 80.2 µM and the Activity (Trichophyton rubrum [14]) was “inactive”. For the same compound, the Activity (KB) was “Non-toxic”, the Activity (Cryptococcus neoformans [15]) was “inactive” and the IC50 [16] was greater than 179 µM. The IC50 (Cryptococcus neoformans [17]) was greater than 179 µM, the Activity (Aspergillus fumigatus [18]) was “inactive” and the Activity (BT-549) was “Non-toxic”. For the same compound, the Activity (Candida albicans [19]) was “inactive”.
